In ChEMBL document CHEMBL3817745, “Structure-Activity Relationship for the 4(3H)-Quinazolinone Antibacterials” (J Med Chem, 2016):
In brackets after ≈: the same amount, converted by molar mass.

Key:
[1] = Hemolytic activity against human RBC at 64 ug/ml relative to control; type: ADME, cell-based, Erythrocyte; conditions: erythrocyte
In short: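 Hemolysis was measured at a fixed 64 μg/mL on a 10% red-cell suspension from heparinized human blood. Triton-X served as the positive control, and results are given as percent hemolysis.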

Escherichia coli = experiment: Antibacterial activity against Escherichia coli ATCC 25922 incubated for 16 to 20 hrs by microdilution method; type: functional
In short: (§1)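 CLSI broth microdilution. 2-fold serial dilutions were made in cation-adjusted Mueller–Hinton broth, with 5% lysed horse blood added for Streptococcus strains, in triplicate. Inoculum 5×10^5 CFU/mL. Plates incubated 36 °C for 16–20 h. MIC taken as the lowest concentration visibly inhibiting growth.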

HepG2 = experiment: Cytotoxicity against human HepG2 cells incubated for 16 hrs by XTT assay; type: cell-based; conditions: HepG2, 16 h
In short: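 HepG2 cells were tested with an XTT viability read-out, in triplicate. IC50 was obtained by nonlinear regression.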

Klebsiella pneumoniae = experiment: Antibacterial activity against Klebsiella pneumoniae ATCC 700603 incubated for 16 to 20 hrs by microdilution method; type: functional; in short: as §1
Enterococcus faecium = experiment: Antibacterial activity against Enterococcus faecium NCTC 7171 incubated for 16 to 20 hrs by microdilution method; type: functional; in short: as §1
Klebsiella aerogenes = experiment: Antibacterial activity against Enterobacter aerogenes ATCC 35029 incubated for 16 to 20 hrs by microdilution method; type: functional; in short: as §1
Pseudomonas aeruginosa = experiment: Antibacterial activity against Pseudomonas aeruginosa […] incubated for 16 to 20 hrs by microdilution method; type: functional; in short: as §1
Staphylococcus aureus [2] = experiment: Antibacterial activity against methicillin-susceptible Staphylococcus aureus ATCC 29213 incubated for 16 to 20 hrs by microdilution method; type: functional
Acinetobacter baumannii = experiment: Antibacterial activity against Acinetobacter baumannii ATCC 17961 incubated for 16 to 20 hrs by microdilution method; type: functional; in short: as §1
Mus musculus = experiment: AUC (0 to last) in ICR mouse peritonitis model infected with methicillin resistant Staphylococcus aureus ATCC 27660 at 10 mg/kg, iv administered as single dose measured up to 8 hrs by UPLC analysis; type: ADME, organism-based; design: dose 10 mg/kg, time 0 - last, route intravenous; conditions: in vivo, 8 h
In short: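 Fast PK: female ICR mice (n = 2 per time point) given single tail-vein iv injection at 5, 10 or 20 mg/kg in 25% DMSO/65% propylene glycol/10% water (2.5, 5 or 10 mg/mL); terminal cardiac blood at 5 min, 40 min, 2, 4, 8 h; plasma analysed by UPLC with internal standard calibration.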

Bacillus cereus = experiment: Antibacterial activity against Bacillus cereus ATCC 13061 incubated for 16 to 20 hrs by microdilution method; type: functional; in short: as §1
Streptococcus oralis = experiment: Antibacterial activity against Streptococcus oralis ATCC 9811 incubated for 16 to 20 hrs by microdilution method; type: functional; in short: as §1
Staphylococcus aureus [3] = experiment: Antibacterial activity against vancomycin/methicillin-resistant Staphylococcus aureus VRS1 clinical isolate incubated for 16 to 20 hrs by microdilution method; type: functional
Streptococcus pyogenes = experiment: Antibacterial activity against Streptococcus pyogenes ATCC 49399 incubated for 16 to 20 hrs by microdilution method; type: functional; in short: as §1
[4] = system: Staphylococcus epidermidis; experiment: Antibacterial activity against Staphylococcus epidermidis ATCC 35547 incubated for 16 to 20 hrs by microdilution method; type: functional; in short: as §1
Staphylococcus aureus [5] = experiment: Antibacterial activity against vancomycin/methicillin-resistant Staphylococcus aureus VRS2 clinical isolate incubated for 16 to 20 hrs by microdilution method; type: functional

SMILES	Activity [1] [%]	MIC (Escherichia coli) [µg/mL]	IC50 (HepG2) [µg/mL]	MIC (Klebsiella pneumoniae) [µg/mL]	MIC (Enterococcus faecium) [µg/mL]	MIC (Klebsiella aerogenes) [µg/mL]	MIC (Pseudomonas aeruginosa) [µg/mL]	MIC (Staphylococcus aureus [2]) [µg/mL]	MIC (Acinetobacter baumannii) [µg/mL]	AUClast (Mus musculus) [µg·min/mL]	MIC (Bacillus cereus) [µg/mL]	MIC (Streptococcus oralis) [µg/mL]	MIC (Staphylococcus aureus [3]) [µg/mL]	MIC (Streptococcus pyogenes) [µg/mL]	MIC [4] [µg/mL]	MIC (Staphylococcus aureus [5]) [µg/mL]
CC(=O)NCc1cccc(-n2c(/C=C/c3ccc(C#N)cc3)nc3ccccc3c2=O)c1	< 1	≥ 16	99 (≈ 235 µM)	≥ 16	≥ 8	≥ 16	≥ 16	0.015 (≈ 0.0357 µM)	≥ 16	142	–	–	–	–	–	–
Cc1ccc(-c2nc3ccccc3c(=O)n2-c2cccc(O)c2)cc1	–	≥ 16	–	≥ 16	≥ 8	≥ 16	≥ 16	128 (≈ 390 µM)	≥ 16	–	–	–	–	–	–	–
O=c1c2ccccc2nc(/C=C/c2ccc3c(c2)OCO3)n1-c1cccc(O)c1	–	≥ 16	–	≥ 16	≥ 8	≥ 16	≥ 16	2 (≈ 5.2 µM)	≥ 16	–	–	–	–	–	–	–
COc1ccc(/C=C/c2nc3ccccc3c(=O)n2-c2cccc(O)c2)cc1	–	≥ 16	–	≥ 16	≥ 8	≥ 16	≥ 16	4 (≈ 10.8 µM)	≥ 16	–	–	–	–	–	–	–
O=c1c2ccccc2nc(CCc2ccccc2)n1-c1cccc(O)c1	–	≥ 16	–	≥ 16	≥ 8	≥ 16	≥ 16	0.06 (≈ 0.175 µM)	≥ 16	–	–	–	–	–	–	–
O=c1c2ccccc2nc(/C=C/c2ccc(Cl)cc2)n1-c1cccc(O)c1	–	≥ 16	–	≥ 16	≥ 8	≥ 16	≥ 16	0.125 (≈ 0.333 µM)	≥ 16	–	–	–	–	–	–	–
O=c1c2ccccc2nc(/C=C/c2ccccc2)n1-c1cccc(O)c1	–	≥ 16	–	≥ 16	≥ 8	≥ 16	≥ 16	0.5 (≈ 1.47 µM)	≥ 16	–	–	–	–	–	–	–
O=c1c2ccccc2nc(/C=C/c2ccccc2F)n1-c1cccc(O)c1	–	≥ 16	–	≥ 16	≥ 8	≥ 16	≥ 16	1 (≈ 2.79 µM)	≥ 16	–	–	–	–	–	–	–
O=C(O)c1ccc(/C=C/c2nc3ccccc3c(=O)n2-c2cccc(O)c2)cc1	–	≥ 16	–	≥ 16	≥ 8	≥ 16	≥ 16	> 128	≥ 16	–	–	–	–	–	–	–
O=c1c2ccccc2nc(/C=C/c2ccncc2)n1-c1cccc(O)c1	–	≥ 16	–	≥ 16	≥ 8	≥ 16	≥ 16	2 (≈ 5.86 µM)	≥ 16	–	–	–	–	–	–	–
Nc1ccc(/C=C/c2nc3ccccc3c(=O)n2-c2cccc(O)c2)cc1	–	≥ 16	–	≥ 16	≥ 8	≥ 16	≥ 16	16 (≈ 45 µM)	≥ 16	–	–	–	–	–	–	–
O=c1c2ccccc2nc(/C=C/c2ccc(C(F)(F)F)cc2)n1-c1cccc(O)c1	–	≥ 16	–	≥ 16	≥ 8	≥ 16	≥ 16	128 (≈ 313 µM)	≥ 16	–	–	–	–	–	–	–
N#Cc1ccc(/C=C/c2nc3cc([N+](=O)[O-])ccc3c(=O)n2-c2cccc(C(=O)O)c2)cc1	–	≥ 16	–	≥ 16	≥ 8	≥ 16	≥ 16	64 (≈ 146 µM)	≥ 16	–	–	–	–	–	–	–
C#Cc1ccc(/C=C/c2nc3ccccc3c(=O)n2-c2cccc(O)c2)cc1	–	≥ 16	–	≥ 16	≥ 8	≥ 16	≥ 16	0.003 (≈ 0.00823 µM)	≥ 16	–	–	–	–	–	–	–
O=c1c2ccccc2nc(/C=C/c2ccco2)n1-c1cccc(O)c1	–	≥ 16	–	≥ 16	≥ 8	≥ 16	≥ 16	128 (≈ 387 µM)	≥ 16	–	–	–	–	–	–	–
O=c1c2ccccc2nc(/C=C/c2ccc(O)cc2)n1-c1cccc(O)c1	–	≥ 16	–	≥ 16	≥ 8	≥ 16	≥ 16	> 128	≥ 16	–	–	–	–	–	–	–
O=c1c2ccccc2nc(/C=C/c2ccccc2[N+](=O)[O-])n1-c1cccc(O)c1	–	≥ 16	–	≥ 16	≥ 8	≥ 16	≥ 16	128 (≈ 332 µM)	≥ 16	–	–	–	–	–	–	–

SMILES	Activity [1] [%]	MIC (Escherichia coli) [µg/mL]	IC50 (HepG2) [µg/mL]	MIC (Klebsiella pneumoniae) [µg/mL]	MIC (Enterococcus faecium) [µg/mL]	MIC (Klebsiella aerogenes) [µg/mL]	MIC (Pseudomonas aeruginosa) [µg/mL]	MIC (Staphylococcus aureus [2]) [µg/mL]	MIC (Acinetobacter baumannii) [µg/mL]	AUClast (Mus musculus) [µg·min/mL]	MIC (Bacillus cereus) [µg/mL]	MIC (Streptococcus oralis) [µg/mL]	MIC (Staphylococcus aureus [3]) [µg/mL]	MIC (Streptococcus pyogenes) [µg/mL]	MIC [4] [µg/mL]	MIC (Staphylococcus aureus [5]) [µg/mL]
O=c1c2ccccc2nc(Cc2ccccc2)n1-c1cccc(O)c1	–	≥ 16	–	≥ 16	≥ 8	≥ 16	≥ 16	32 (≈ 97.5 µM)	≥ 16	–	–	–	–	–	–	–
CCc1ccc(/C=C/c2nc3ccccc3c(=O)n2-c2cccc(O)c2)cc1	–	≥ 16	–	≥ 16	≥ 8	≥ 16	≥ 16	0.5 (≈ 1.36 µM)	≥ 16	–	–	–	–	–	–	–
O=c1c2cc(Br)ccc2nc(/C=C/c2ccc([N+](=O)[O-])cc2)n1-c1cccc(O)c1	–	≥ 16	–	≥ 16	≥ 8	≥ 16	≥ 16	–	≥ 16	–	–	–	–	–	–	–
CC(C)c1ccc(/C=C/c2nc3ccccc3c(=O)n2-c2cccc(O)c2)cc1	–	≥ 16	–	≥ 16	≥ 8	≥ 16	≥ 16	–	≥ 16	–	–	–	–	–	–	–
O=c1c2ccccc2nc(/C=C/c2ccc(F)cc2)n1-c1cccc([N+](=O)[O-])c1	–	≥ 16	–	≥ 16	≥ 8	≥ 16	≥ 16	–	≥ 16	–	–	–	–	–	–	–
CC(=O)OCCCn1c(/C=C/c2ccc(C#N)cc2)nc2ccccc2c1=O	–	≥ 16	–	≥ 16	≥ 8	≥ 16	≥ 16	–	≥ 16	–	–	–	–	–	–	–
CC(=O)OCC#Cc1ccc(/C=C/c2nc3ccccc3c(=O)n2-c2cccc(C(=O)O)c2)cc1	–	≥ 16	–	≥ 16	≥ 8	≥ 16	≥ 16	–	≥ 16	–	–	–	–	–	–	–
CC(=O)Oc1cccc(-n2c(/C=C/c3ccc([N+](=O)[O-])cc3)nc3ccccc3c2=O)c1	–	≥ 16	–	≥ 16	≥ 8	≥ 16	≥ 16	–	≥ 16	–	–	–	–	–	–	–
CN[C@@H](CC(C)C)C(=O)N[C@H]1C(=O)N[C@@H](CC(N)=O)C(=O)N[C@H]2C(=O)N[C@H]3C(=O)N[C@H](C(=O)N[C@@H](C(=O)O)c4cc(O)cc(O)c4-c4cc3ccc4O)[C@H](O)c3ccc(c(Cl)c3)Oc3cc2cc(c3O[C@H]2O[C@@H](CO)[C@H](O)[C@@H](O)[C@@H]2O[C@@H]2C[C@@](C)(N)[C@@H](O)[C@@H](C)O2)Oc2ccc(cc2Cl)[C@H]1O	–	–	–	–	–	–	–	–	–	–	1 (≈ 0.69 µM)	0.5 (≈ 0.345 µM)	512 (≈ 353 µM)	0.5 (≈ 0.345 µM)	16 (≈ 11 µM)	64 (≈ 44.2 µM)
N#Cc1ccc(/C=C/c2nc3ccncc3c(=O)n2-c2cccc(C(N)=O)c2)cc1	–	≥ 16	–	≥ 16	≥ 8	≥ 16	≥ 16	–	≥ 16	–	–	–	–	–	–	–
N#Cc1ccc(/C=C/c2nc3cc(C(=O)O)ccc3c(=O)n2-c2cccc(C(=O)O)c2)cc1	–	≥ 16	–	≥ 16	≥ 8	≥ 16	≥ 16	128 (≈ 293 µM)	≥ 16	–	–	–	–	–	–	–
NC(=O)c1cccc(-n2c(/C=C/c3ccc(Cl)cc3)nc3ccncc3c2=O)c1	–	≥ 16	–	≥ 16	≥ 8	≥ 16	≥ 16	–	≥ 16	–	–	–	–	–	–	–
Nc1cccc(-n2c(/C=C/c3ccc(F)cc3)nc3ccccc3c2=O)c1	–	≥ 16	–	≥ 16	≥ 8	≥ 16	≥ 16	–	≥ 16	–	–	–	–	–	–	–
N#Cc1ccc(/C=C/c2nc3ccccc3c(=O)n2-c2cccc(F)c2)cc1	–	≥ 16	–	≥ 16	≥ 8	≥ 16	≥ 16	–	≥ 16	–	–	–	–	–	–	–
O=c1c2ccccc2nc(/C=C/c2cccc(F)c2)n1-c1cccc(O)c1	–	≥ 16	–	≥ 16	≥ 8	≥ 16	≥ 16	–	≥ 16	–	–	–	–	–	–	–
COC(=O)Nc1cccc(-n2c(/C=C/c3ccc(C#N)cc3)nc3ccccc3c2=O)c1	–	≥ 16	–	≥ 16	≥ 8	≥ 16	≥ 16	–	≥ 16	–	–	–	–	–	–	–
N#Cc1ccc(/C=C/c2nc3ccncc3c(=O)n2-c2cccc(C(=O)O)c2)cc1	–	≥ 16	–	≥ 16	≥ 8	≥ 16	≥ 16	–	≥ 16	–	–	–	–	–	–	–
